From ChEMBL document CHEMBL1150387, “Development and experimental validation of a docking strategy for the generation of kinase-targeted libraries” (J Med Chem, 2008)

Assays:
[1] = biological target: Receptor-type tyrosine-protein kinase FLT3 (Homo sapiens) (UniProt P36888); assay: Inhibition of FLT3 at 10 uM by HTRF assay relative to control
How it was run: (§1)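 HTRF kinase assay, one panel of kinases. Inhibitor stock 50 µM in 100% DMSO; tested at 10 µM. ATP and substrate at final levels near Km. Final buffer: 50 mM Hepes/NaOH pH 7.4, 40 µM Na3VO4, 0.005% Tween-20, 1 mM DTT, MnCl2 or MgCl2 at kinase-dependent levels. Started by adding ATP/substrate. Reaction run at room temperature, time varied by kinase. Detection mix in 50 mM Hepes pH 7.4, 0.1% BSA, 150 mM KF, incubated ≥1 h at room temperature. Activity expressed as % of uninhibited control; n=2.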

[2] = biological target: Ribosomal protein S6 kinase beta-1 (Homo sapiens) (UniProt P23443); assay: Inhibition of p70S6K at 10 uM by HTRF assay relative to control; how it was run: as §1
[3] = biological target: Mitogen-activated protein kinase 9 (Homo sapiens) (UniProt P45984); assay: Inhibition of JNK2 at 10 uM by HTRF assay relative to control; how it was run: as §1
Chain of Mitogen-activated protein kinase 9 (Homo sapiens) (P45984 whole entry, looked up): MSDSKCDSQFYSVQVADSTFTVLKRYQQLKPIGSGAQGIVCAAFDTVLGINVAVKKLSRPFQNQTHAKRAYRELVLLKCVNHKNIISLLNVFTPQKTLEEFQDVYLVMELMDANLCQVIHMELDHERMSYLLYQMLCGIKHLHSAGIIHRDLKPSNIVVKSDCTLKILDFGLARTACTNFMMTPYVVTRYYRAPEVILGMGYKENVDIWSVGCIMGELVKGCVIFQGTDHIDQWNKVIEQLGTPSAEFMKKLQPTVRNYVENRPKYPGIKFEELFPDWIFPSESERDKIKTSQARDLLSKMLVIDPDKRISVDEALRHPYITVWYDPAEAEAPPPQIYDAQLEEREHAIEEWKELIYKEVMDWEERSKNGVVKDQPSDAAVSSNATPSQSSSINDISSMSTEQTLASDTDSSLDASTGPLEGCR

[4] = biological target: Serine/threonine-protein kinase Chk2 (Homo sapiens) (UniProt O96017); assay: Inhibition of CHK2 at 10 uM by HTRF assay relative to control; how it was run: as §1
Chain of Serine/threonine-protein kinase Chk2 (Homo sapiens) (O96017 whole entry): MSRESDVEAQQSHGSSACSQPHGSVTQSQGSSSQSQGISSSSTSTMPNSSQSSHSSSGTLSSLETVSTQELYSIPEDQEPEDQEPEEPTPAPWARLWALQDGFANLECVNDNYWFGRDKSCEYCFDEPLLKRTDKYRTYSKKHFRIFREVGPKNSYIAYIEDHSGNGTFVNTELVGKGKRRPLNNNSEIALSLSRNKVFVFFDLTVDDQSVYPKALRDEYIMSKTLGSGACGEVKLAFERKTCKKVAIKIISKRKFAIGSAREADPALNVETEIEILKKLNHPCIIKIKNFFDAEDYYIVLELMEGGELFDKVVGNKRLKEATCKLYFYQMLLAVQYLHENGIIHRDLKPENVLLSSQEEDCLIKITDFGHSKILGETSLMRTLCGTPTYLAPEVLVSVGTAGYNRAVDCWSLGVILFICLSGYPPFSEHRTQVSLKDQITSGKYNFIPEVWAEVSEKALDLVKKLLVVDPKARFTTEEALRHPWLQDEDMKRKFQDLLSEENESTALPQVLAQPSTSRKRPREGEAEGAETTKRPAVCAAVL

[5] = biological target: Ribosomal protein S6 kinase alpha-3 (Homo sapiens) (UniProt P51812); assay: Inhibition of RSK2 at 10 uM by HTRF assay relative to control; how it was run: as §1
[6] = biological target: Cyclin-dependent kinase 1 (Homo sapiens) (UniProt P06493); assay: Inhibition of CDK1 at 10 uM by HTRF assay relative to control; how it was run: as §1
Chain of Cyclin-dependent kinase 1 (Homo sapiens) (P06493 whole entry, looked up): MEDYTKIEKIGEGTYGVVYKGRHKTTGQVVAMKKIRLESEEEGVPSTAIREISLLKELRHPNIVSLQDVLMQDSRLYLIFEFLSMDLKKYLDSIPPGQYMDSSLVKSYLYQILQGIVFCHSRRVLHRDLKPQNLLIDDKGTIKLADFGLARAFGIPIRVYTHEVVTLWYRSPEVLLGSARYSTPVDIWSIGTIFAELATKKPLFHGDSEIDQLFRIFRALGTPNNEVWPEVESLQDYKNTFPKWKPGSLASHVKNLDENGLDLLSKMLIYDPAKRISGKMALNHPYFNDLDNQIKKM

[7] = biological target: Protein kinase C gamma type (Homo sapiens) (UniProt P05129); assay: Inhibition of PKCgamma at 10 uM by HTRF assay relative to control; how it was run: as §1
[8] = biological target: T1, Serine/threonine-protein kinase Chk1 (Homo sapiens) (UniProt O14757); assay: Inhibition of CHK1 at 10 uM by HTRF assay relative to control; how it was run: as §1
T1 sequence (whole entry): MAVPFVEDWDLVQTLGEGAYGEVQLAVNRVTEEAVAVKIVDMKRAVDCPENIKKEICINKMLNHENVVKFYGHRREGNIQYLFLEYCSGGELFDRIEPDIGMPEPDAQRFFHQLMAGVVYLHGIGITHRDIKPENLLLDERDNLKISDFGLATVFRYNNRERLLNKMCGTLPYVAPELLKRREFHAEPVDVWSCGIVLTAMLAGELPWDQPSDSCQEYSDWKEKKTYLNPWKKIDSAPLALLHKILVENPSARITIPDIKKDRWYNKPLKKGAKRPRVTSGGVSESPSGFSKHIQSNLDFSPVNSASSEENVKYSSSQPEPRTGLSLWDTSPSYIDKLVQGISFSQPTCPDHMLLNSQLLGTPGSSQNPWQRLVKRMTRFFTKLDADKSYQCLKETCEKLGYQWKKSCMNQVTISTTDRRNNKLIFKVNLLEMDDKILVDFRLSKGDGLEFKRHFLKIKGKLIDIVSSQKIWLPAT

[9] = biological target: T2, Mitogen-activated protein kinase 12 (Homo sapiens) (UniProt P53778); assay: Inhibition of p38-gamma at 10 uM by HTRF assay relative to control; how it was run: as §1
T2 sequence (whole entry): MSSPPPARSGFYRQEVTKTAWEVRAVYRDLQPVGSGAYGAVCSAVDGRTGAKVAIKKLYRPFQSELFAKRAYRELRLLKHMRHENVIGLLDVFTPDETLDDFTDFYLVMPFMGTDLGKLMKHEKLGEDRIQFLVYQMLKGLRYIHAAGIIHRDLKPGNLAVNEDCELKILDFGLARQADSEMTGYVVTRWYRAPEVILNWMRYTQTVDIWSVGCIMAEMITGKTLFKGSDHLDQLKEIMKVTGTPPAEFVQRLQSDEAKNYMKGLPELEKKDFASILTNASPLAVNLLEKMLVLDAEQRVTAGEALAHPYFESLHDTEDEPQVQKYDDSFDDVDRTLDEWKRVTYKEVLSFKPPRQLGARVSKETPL

[10] = biological target: Tyrosine-protein kinase Lyn (Homo sapiens) (UniProt P07948); assay: Inhibition of Lyn at 10 uM by HTRF assay relative to control; how it was run: as §1
Chain of Tyrosine-protein kinase Lyn (Homo sapiens) (P07948 2-512 limits assumed): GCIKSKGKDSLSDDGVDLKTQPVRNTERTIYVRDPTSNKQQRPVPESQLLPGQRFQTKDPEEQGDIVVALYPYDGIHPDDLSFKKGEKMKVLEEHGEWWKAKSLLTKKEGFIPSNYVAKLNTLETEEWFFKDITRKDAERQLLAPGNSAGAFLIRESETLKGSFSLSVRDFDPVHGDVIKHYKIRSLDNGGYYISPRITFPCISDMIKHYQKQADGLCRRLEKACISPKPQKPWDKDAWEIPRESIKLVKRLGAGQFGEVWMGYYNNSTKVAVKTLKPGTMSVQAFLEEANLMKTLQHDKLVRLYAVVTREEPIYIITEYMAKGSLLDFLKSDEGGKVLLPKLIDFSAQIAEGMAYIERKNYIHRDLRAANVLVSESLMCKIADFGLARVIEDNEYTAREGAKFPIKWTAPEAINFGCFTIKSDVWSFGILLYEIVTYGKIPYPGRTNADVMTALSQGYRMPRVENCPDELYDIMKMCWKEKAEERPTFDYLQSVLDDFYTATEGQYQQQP

[11] = biological target: Tyrosine-protein kinase Fes/Fps (Homo sapiens) (UniProt P07332); assay: Inhibition of FES at 10 uM by HTRF assay relative to control; how it was run: as §1
[12] = biological target: T3, Inhibitor of nuclear factor kappa-B kinase subunit beta (Homo sapiens) (UniProt O14920); assay: Inhibition of IKK-beta at 10 uM by HTRF assay relative to control; how it was run: as §1
T3 sequence (whole entry): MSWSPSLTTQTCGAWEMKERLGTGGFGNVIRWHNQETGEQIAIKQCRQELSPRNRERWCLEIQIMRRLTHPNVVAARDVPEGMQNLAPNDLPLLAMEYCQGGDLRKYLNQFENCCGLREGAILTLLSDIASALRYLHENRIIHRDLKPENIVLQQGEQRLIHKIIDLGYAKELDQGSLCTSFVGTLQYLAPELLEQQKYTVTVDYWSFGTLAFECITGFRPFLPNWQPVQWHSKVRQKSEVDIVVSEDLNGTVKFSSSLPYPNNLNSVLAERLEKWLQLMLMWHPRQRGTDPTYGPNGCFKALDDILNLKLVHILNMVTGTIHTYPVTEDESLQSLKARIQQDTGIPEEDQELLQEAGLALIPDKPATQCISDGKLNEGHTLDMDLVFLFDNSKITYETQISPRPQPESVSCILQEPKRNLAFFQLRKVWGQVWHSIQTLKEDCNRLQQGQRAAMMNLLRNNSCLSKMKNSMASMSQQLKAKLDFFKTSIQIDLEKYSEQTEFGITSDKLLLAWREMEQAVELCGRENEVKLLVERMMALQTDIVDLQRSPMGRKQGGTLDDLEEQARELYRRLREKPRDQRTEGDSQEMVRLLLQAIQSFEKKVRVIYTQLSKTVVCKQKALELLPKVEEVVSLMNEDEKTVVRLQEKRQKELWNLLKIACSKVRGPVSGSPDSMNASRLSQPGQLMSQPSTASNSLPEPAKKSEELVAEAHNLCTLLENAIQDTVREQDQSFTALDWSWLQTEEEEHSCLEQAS

[13] = biological target: Rho-associated protein kinase 2 (Homo sapiens) (UniProt O75116); assay: Inhibition of ROCK2 at 10 uM by HTRF assay relative to control; how it was run: as §1
Chain of Rho-associated protein kinase 2 (Homo sapiens) (O75116 whole entry, looked up): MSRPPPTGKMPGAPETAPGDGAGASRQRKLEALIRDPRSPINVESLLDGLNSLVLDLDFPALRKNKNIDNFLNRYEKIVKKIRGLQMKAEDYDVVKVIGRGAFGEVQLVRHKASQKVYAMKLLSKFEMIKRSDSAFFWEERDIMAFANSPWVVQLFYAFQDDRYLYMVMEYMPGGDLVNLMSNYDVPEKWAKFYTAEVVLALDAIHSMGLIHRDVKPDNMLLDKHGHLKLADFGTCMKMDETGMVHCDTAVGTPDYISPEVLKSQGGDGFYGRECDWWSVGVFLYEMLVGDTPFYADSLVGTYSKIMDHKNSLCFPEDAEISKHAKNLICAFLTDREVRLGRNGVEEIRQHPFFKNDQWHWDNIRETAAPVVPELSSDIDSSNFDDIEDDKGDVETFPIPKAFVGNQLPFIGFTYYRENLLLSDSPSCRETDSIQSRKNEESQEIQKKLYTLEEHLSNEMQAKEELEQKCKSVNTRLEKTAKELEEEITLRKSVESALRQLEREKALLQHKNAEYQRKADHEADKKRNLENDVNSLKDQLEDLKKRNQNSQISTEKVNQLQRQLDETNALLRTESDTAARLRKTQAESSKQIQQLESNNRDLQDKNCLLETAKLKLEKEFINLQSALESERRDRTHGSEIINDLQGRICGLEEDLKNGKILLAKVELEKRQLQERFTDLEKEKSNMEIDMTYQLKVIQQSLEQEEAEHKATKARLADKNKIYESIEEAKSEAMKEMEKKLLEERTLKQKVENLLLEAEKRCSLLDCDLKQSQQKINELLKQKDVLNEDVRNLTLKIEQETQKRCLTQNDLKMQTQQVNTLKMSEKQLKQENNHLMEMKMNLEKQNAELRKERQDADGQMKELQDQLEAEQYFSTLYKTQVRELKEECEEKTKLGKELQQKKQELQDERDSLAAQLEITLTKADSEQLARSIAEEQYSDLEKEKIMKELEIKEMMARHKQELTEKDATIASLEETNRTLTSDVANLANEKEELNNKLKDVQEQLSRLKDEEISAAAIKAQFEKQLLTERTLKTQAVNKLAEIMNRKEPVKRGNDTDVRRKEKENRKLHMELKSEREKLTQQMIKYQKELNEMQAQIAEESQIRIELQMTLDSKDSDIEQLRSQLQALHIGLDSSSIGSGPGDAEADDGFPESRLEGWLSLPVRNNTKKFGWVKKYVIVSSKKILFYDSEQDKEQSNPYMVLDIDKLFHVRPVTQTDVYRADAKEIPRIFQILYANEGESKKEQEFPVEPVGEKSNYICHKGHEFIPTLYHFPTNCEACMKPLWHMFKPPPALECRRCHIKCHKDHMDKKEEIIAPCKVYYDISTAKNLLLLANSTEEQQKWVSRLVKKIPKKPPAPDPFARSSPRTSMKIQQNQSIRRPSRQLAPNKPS

[14] = biological target: High affinity nerve growth factor receptor (Homo sapiens) (UniProt P04629); assay: Inhibition of TrkA at 10 uM by HTRF assay relative to control; how it was run: as §1
[15] = Inhibition of IRK at 10 uM by HTRF assay relative to control; how it was run: as §1
[16] = biological target: Epidermal growth factor receptor (Homo sapiens) (UniProt P00533); assay: Inhibition of EGFR at 10 uM by HTRF assay relative to control; how it was run: as §1
Chain of Epidermal growth factor receptor (Homo sapiens) (P00533 whole entry): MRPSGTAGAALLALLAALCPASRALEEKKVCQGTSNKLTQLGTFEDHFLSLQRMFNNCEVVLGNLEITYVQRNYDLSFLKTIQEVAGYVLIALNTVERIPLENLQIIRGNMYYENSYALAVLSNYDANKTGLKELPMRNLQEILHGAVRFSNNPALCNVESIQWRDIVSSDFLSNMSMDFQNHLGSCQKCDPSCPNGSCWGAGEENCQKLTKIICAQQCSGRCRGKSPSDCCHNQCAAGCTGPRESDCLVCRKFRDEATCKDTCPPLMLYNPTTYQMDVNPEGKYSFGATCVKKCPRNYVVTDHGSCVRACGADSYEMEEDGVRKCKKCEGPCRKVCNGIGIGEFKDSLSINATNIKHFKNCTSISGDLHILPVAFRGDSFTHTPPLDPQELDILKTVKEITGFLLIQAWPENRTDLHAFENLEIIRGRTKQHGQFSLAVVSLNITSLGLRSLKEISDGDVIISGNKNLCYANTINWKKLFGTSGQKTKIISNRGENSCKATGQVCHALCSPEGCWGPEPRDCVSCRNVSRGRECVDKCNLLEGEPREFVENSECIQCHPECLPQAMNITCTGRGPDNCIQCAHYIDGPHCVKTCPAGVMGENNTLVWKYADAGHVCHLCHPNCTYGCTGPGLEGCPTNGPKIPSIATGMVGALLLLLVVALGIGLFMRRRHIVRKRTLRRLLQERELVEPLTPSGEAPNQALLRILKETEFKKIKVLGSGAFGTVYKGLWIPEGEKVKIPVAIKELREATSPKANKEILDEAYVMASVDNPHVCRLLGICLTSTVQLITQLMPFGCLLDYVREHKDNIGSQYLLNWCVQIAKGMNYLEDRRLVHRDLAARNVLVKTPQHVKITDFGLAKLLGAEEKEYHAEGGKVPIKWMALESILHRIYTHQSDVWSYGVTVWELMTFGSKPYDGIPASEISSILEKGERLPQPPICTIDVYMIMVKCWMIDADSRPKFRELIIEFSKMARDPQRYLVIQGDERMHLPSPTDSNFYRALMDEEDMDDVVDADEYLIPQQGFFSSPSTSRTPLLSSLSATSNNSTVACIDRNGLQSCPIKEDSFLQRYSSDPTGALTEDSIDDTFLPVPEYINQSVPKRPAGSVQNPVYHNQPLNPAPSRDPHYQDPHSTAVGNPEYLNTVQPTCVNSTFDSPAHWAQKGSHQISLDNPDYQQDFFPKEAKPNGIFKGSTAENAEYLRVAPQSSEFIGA

[17] = biological target: Protein-tyrosine kinase 6 (Homo sapiens) (UniProt Q13882); assay: Inhibition of Brk at 10 uM by HTRF assay relative to control; how it was run: as §1
Chain of Protein-tyrosine kinase 6 (Homo sapiens) (Q13882 whole entry, looked up): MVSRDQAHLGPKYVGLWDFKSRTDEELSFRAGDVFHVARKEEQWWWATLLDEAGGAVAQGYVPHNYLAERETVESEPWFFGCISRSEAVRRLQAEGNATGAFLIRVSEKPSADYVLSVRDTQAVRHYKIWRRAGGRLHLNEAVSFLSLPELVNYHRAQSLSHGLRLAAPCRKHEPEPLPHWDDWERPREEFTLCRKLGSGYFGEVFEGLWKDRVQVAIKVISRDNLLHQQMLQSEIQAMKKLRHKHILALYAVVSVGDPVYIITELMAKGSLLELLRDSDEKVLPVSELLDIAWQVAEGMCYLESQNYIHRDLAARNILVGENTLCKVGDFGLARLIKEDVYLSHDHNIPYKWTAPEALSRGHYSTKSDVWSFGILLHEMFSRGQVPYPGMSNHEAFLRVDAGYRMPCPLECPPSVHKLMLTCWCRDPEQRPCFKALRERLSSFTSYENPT

Compound	inhibition [1] [%]	inhibition [2] [%]	inhibition [3] [%]	inhibition [4] [%]	inhibition [5] [%]	inhibition [6] [%]	inhibition [7] [%]	inhibition [8] [%]	inhibition [9] [%]	inhibition [10] [%]	inhibition [11] [%]	inhibition [12] [%]	inhibition [13] [%]	inhibition [14] [%]	inhibition [15] [%]	inhibition [16] [%]	inhibition [17] [%]
Cc1cccc(N(C)c2cc(Nc3ccc(CC(=O)Nc4ccc5ncsc5c4)cc3)ncn2)c1	67	18	5	0	0	0	5	1	0	16	24	0	22	23	0	87	29
CN(CCc1ccccn1)C(=O)[C@@H]1CCCN1c1nccc(Nc2ccccc2)n1	0	12	2	3	0	0	6	1	2	0	8	0	0	8	0	0	0
Nc1nc(N2CCOCC2)cc(N2CCC(C(=O)NCCc3ccc(O)cc3)CC2)n1	0	6	3	0	0	0	0	3	0	5	6	4	0	6	0	0	0
CN(CCCn1ccnc1)C(=O)[C@@H]1CCCN1c1nccc(Nc2ccccc2)n1	0	6	6	5	0	0	0	0	1	0	1	3	1	11	0	5	4
COC[C@@H]1CCCN1C(=O)[C@@H]1CCCN1c1nccc(Nc2ccccc2)n1	0	8	4	3	0	3	0	1	4	0	8	6	3	8	0	0	5
Cc1cccc(N(C)c2cc(Nc3cccc(C(=O)NCc4ccc(N(C)C)cc4)c3)ncn2)c1	21	3	4	0	0	0	10	1	0	9	4	3	0	8	0	97	3
Cc1cccc(Nc2nccc3c2CN(C(=O)c2cc(C)n(C)c2C)CC3)c1	0	6	3	0	0	0	4	3	1	6	2	0	0	4	0	82	13
O=C(NCCc1ccc(O)cc1)c1cccc(Nc2nccc(Nc3ccc4ncsc4c3)n2)c1	98	0	39	0	3	0	16	0	0	27	45	11	11	27	1	0	18
COc1cccc(Nc2cc(N3CCC[C@H]3C(=O)NCCN3CCCCC3)nc(N)n2)c1	0	14	3	0	0	0	2	3	0	8	4	6	0	8	0	0	7
CN(C)CC(C)(C)CNC(=O)c1cccc(Nc2nccc(Nc3ccc4ncsc4c3)n2)c1	99	18	88	27	17	5	79	7	9	75	97	52	29	75	87	16	97
Cc1cc(C(=O)N2CCN(c3ncnc4c3CN(Cc3ccccc3)CC4)CC2)c(C)n1C	0	7	3	2	0	0	6	3	0	2	0	3	0	0	0	0	22
O=C(NC[C@@H]1CCCO1)c1cccc(Nc2nccc(Nc3ccc4ncsc4c3)n2)c1	99	23	87	13	9	11	30	2	3	90	90	45	19	34	83	43	81
Clc1ccc2sc(CN3CCN(c4ncnc5c4CN(Cc4ccccc4)CC5)CC3)cc2c1	0	11	5	0	5	0	2	5	2	17	6	10	0	13	7	0	2
O=C(NCc1ccncc1)c1cccc(Nc2cc(Nc3cccc(Br)c3)ncn2)c1	35	16	38	0	5	1	0	4	0	29	17	4	13	8	0	100	10
